Published values pooled from the literature.
Each line is one published result; the experiments were not run side by side.
Target: Serine/threonine-protein kinase 32C (STK32C, Homo sapiens, UniProt Q86UX6)

SMILES | read-out | method | tested at | remaining binding [%]
CC1=C(C#N)C(c2ccc3c(c2)c(NC(=O)c2ccccc2C)nn3C)C(C#N)=C(C)N1 | cell-free assay | competition with immobilised ligand | 1 µM | 79
CC1CCCN1c1nccc(-c2cnn3ncccc23)n1 (centres unmarked) | binding | – | 1 µM | 100
COc1cnc(Nc2cccc(S(N)(=O)=O)c2)nc1N1CCN(c2ccccc2)CC1 | binding | competition with immobilised ligand | 1 µM | 100
Cc1cnn2ncc(-c3ccnc(N(C)C)n3)c2c1 | binding | – | 1 µM | 100
O=C(NCC1CCOCC1)c1n[nH]cc1NC(=O)c1c(F)cccc1F | binding | competition with immobilised ligand | 1 µM | 100
CC(=O)N1CCC(c2ccc(C(=O)NC(=N)N)cc2C(F)(F)F)CC1 | cell-free assay | competition with immobilised ligand | 1 µM | 100
N[C@@H]1CCN(c2nccc(-c3cnn4ncccc34)n2)C1 | binding | – | 1 µM | 99
O=C(N[C@H]1CCCCC/C=C\C2C[C@@]2(C(=O)O)NC(=O)[C@@H]2C[C@@H](Oc3ccncc3)CN2C1=O)OC1CCCC1 (some centres unmarked) | binding | competition with immobilised ligand | 1 µM | 100
C[C@@H]1CN(c2ccc3ncc(-c4ccc5[nH]nc(C6CC6)c5c4)n3n2)C[C@H](C)O1 | binding | competition with immobilised ligand | 50 nM | 85
COc1cnc(Nc2cccc(S(N)(=O)=O)c2)nc1N1CCN(c2ccccc2)C(=O)C1 | binding | competition with immobilised ligand | 1 µM | 100
O=C(NCCCN1CCOCC1)c1ccc(Nc2nccc(-c3cc4ccccc4s3)n2)cc1 | binding | competition with immobilised ligand | 1 µM | 92
F[C@@H]1CCN(c2nccc(-c3cnn4ncccc34)n2)C1 | binding | – | 1 µM | 89
CO[C@H]1CC[C@H](CNc2ccc(S(=O)(=O)NC(=O)c3ccc(N4CCN(CC5=C(c6ccc(Cl)cc6)CC(C)(C)CC5)CC4)cc3Oc3cnc4[nH]ccc4c3)cc2[N+](=O)[O-])CC1 | cell-free assay | competition with immobilised ligand | 1 µM | 54
O=C(c1ccc(Nc2nccc(-c3cc4ccccc4s3)n2)cc1)N1CCC(N2CCCC2)CC1 | binding | competition with immobilised ligand | 1 µM | 100
CCOC(=O)c1cc2cc(-c3cc(C(=O)NCc4ccc(C(=O)O)cc4)nn3C)ccc2[nH]1 | cell-free assay | competition with immobilised ligand | 0.1 µM | 100
CCN1CCN(Cc2ccc(C(=O)Nc3ccc(C)c(Oc4ccc5c(c4)CC(=O)N5)c3)cc2C(F)(F)F)CC1 | binding | competition with immobilised ligand | 1 µM | 100
CNC(=O)Nc1ccc2c(c1)[C@@]1(CC2)OC(=O)N(CC(=O)N(Cc2ccc(F)cc2)[C@@H](C)C(F)(F)F)C1=O | cell-free assay | competition with immobilised ligand | 1 µM | 100
CN(c1nccc(-c2cnn3ncccc23)n1)C1CC1 | binding | – | 1 µM | 70
C=CC(=O)N1CCC(C(=O)NCC(=O)N2CCN(c3nc(-c4cnc(N)nc4C(F)F)nc(N4CCOCC4)n3)CC2)CC1 | binding | competition with immobilised ligand | 1 µM | 99
C[C@@H]1CN(c2cc(-c3nn(C)c4ccc(OC5(C)CC5)cc34)ncn2)C[C@H](C)O1 | cell-free assay | competition with immobilised ligand | 1 µM | 100
CN(C)c1nccc(-c2cnc3ncccn23)n1 | binding | – | 1 µM | 100
COc1cc(-c2cn(C3CCc4c(F)cccc4N(CC(F)(F)F)C3=O)nn2)ccc1-n1cnc(C)c1 (centres unmarked) | cell-free assay | competition with immobilised ligand | 1 µM | 100
c1cncc(-c2cccc(Nc3nccc(NC4CCCCC4)n3)c2)c1 | binding | competition with immobilised ligand | 10 µM | 55
Cc1cnc(Nc2ccc(C(=O)N3CCC(N4CCCC4)CC3)cc2)nc1-c1cc2ccccc2s1 | binding | competition with immobilised ligand | 1 µM | 100
C[C@@H]1CCN(c2nccc(-c3cnn4ncccc34)n2)C1 | binding | – | 1 µM | 83
N#Cc1ccccc1CSc1nnc2c(n1)[nH]c1ccccc12 | binding | competition with immobilised ligand | 10 µM | 83
